Measurements reported in PMC11734723 (Science Advances, 2025).

Assays:
TRPC4 = molecular target: T1, TRPC4 (Mus musculus, UniProt Q9QUQ5); assay: Carbachol-induced Sr2+ entry in TRPC4-overexpressing HEK293 cells; format: cell-based; conditions: read-out: IC50 of Cch-induced Sr2+ entry; Cch 100 nM, Sr2+ 3 mM
T1 sequence (Q9QUQ5 1-890 isoform Q9QUQ5-2): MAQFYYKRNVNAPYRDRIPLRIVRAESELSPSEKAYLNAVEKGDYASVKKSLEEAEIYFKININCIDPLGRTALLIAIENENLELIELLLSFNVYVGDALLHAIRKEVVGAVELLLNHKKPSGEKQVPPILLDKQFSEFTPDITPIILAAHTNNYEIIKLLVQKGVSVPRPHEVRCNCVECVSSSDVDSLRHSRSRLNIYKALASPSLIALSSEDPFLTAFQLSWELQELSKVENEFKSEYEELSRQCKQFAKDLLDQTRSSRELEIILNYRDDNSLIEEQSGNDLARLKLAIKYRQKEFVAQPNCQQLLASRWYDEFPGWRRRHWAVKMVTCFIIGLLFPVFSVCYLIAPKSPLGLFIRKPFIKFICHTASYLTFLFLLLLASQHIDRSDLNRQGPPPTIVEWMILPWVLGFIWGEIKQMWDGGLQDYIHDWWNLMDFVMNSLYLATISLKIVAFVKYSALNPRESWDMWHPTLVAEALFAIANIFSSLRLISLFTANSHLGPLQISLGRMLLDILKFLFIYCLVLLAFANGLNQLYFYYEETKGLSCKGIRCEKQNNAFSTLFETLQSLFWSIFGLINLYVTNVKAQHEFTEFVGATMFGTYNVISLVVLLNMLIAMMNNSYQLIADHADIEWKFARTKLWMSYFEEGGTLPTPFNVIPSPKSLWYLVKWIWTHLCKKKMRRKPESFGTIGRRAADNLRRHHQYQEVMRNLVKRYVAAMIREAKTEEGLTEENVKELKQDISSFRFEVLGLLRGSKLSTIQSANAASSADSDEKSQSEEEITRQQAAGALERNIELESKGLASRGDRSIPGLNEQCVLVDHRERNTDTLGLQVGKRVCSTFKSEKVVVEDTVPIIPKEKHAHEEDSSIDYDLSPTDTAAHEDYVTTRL
Procedure, shortened: (§1)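 HEK293 cells were electroporated with GFP-tagged TRPC4, TRPC5 or TRPC7, plated after 24 h and cultured 48 h under selection; only high-GFP cells were analysed. Coverslip cells were loaded with Fura2 (2 µM) and treated with carbachol (100 nM) plus test compound (0 to 100 µM). Entry was measured after adding Sr²⁺ (3 mM), read as the 340/380 ratio; n = 3 to 5.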

TRPC7 = molecular target: T2, TRPC7 (Homo sapiens, UniProt Q9HCX4); assay: Carbachol-induced Sr2+ entry in TRPC7-overexpressing HEK293 cells; format: cell-based; conditions: read-out: IC50 of Cch-induced Sr2+ entry; Cch 100 nM, Sr2+ 3 mM
T2 sequence (Q9HCX4 1-862): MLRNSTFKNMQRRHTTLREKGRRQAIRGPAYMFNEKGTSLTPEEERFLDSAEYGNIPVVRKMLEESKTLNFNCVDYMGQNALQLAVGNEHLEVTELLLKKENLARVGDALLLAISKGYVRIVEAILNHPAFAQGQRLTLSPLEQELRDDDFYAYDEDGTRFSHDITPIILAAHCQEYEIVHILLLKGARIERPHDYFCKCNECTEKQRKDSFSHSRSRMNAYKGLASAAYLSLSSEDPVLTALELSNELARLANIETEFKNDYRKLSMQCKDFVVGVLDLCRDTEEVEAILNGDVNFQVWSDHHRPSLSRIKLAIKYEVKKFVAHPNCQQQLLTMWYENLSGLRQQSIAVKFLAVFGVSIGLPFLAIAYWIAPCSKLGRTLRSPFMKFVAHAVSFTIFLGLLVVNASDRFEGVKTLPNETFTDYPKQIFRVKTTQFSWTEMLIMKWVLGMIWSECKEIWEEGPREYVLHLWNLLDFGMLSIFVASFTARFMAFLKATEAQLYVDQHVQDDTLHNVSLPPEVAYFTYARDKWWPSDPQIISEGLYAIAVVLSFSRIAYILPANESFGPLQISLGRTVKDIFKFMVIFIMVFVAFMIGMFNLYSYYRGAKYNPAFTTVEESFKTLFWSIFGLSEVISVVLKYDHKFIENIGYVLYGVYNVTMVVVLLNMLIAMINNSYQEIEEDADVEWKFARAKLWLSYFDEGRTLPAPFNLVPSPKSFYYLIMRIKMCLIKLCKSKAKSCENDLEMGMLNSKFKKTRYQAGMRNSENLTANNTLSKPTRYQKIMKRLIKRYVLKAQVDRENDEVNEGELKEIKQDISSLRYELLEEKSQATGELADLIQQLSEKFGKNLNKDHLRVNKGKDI
Procedure, shortened: as §1

Human PBMCs = assay: Basal Ca2+ and Ca2+ oscillations in human PBMC-derived osteoclasts; format: cell-based; conditions: ELP-004 100 nM; for effect on basal Ca2+ levels: 14 days
Procedure, shortened: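 Human PBMCs cultured in αMEM with 10% FBS and human mCSF (50 ng/ml). At 24 h, RANKL (1 or 100 ng/ml) was added; 2–3 days later, human TNFα (2 ng/ml) and test compound (100 nM) were added where indicated. On day 14, coverslip cells were Fura2-loaded (2 µM, 30 min, RT) in buffer with 1 mM Ca²⁺ (pH 7.2) and de-esterified 30 min. Basal 340/380 ratio was recorded 3–5 min in 30–50 cells and plotted against variance.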

SKG mice = assay: SKG mouse model of RA; format: in vivo; conditions: for bone surface density (BS/TV): femur trabecular bone
Procedure, shortened: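 Male and female SKG mice received zymosan A (2 mg, single i.p., saline) at 8 weeks of age. From day 3, they were gavaged daily for 8 weeks with test compound in a PLGA lipid nanoemulsion (180 mg/kg) or vehicle. Paws were scored blind weekly to day 56. Micro-CT covered calcaneal pore volume and connectivity density, femoral trabecular bone (1.75 mm) and L5 (2.15 mm), with BMD calibrated against hydroxyapatite phantoms. Analysis used one-tailed unpaired t or Mann-Whitney tests.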

[1] = preclinical testing in mice; cited from earlier work

- IC50 (TRPC4): 172 nM
- IC50 (TRPC7): 22.8 nM
Compound: CCC(=O)N(C)c1ccc(Cl)c(Cl)c1 [ELP-004]
- effect on basal Ca2+ levels (Human PBMCs; RANKL (100 ng/ml)): significantly lowered
- effect on Ca2+ oscillations (Human PBMCs; RANKL alone): no effect
- effect on basal Ca2+ levels (Human PBMCs; TNFα (2 ng/ml)/RANKL (1 ng/ml)): significantly lowered
- effect on Ca2+ oscillation generation (Human PBMCs; TNFα/RANKL): significantly lowered
- arthritic indices versus vehicle controls (SKG mice; both male and female, ELP-004–LNE 180 mg/kg daily oral): reduced arthritic indices beginning at week 5
- bone surface density in the L5 vertebrae versus vehicle (SKG mice; both sexes): increased
- trabecular number in the L5 vertebrae versus vehicle (SKG mice; both sexes): increased
- porosity in the tarsus or calcaneus (μCT) (SKG mice; either sex, ELP-004–LNE 180 mg/kg daily oral 8 weeks): did not significantly change
- joint inflammation in paws (histology) (SKG mice; either sex, ELP-004–LNE 180 mg/kg daily oral, without statistical significance): only showed a trend
- BMD in the femurs versus vehicle (SKG mice; female mice): increased
- bone volume/tissue volume (BV/TV) in the femurs versus vehicle (SKG mice; female mice): increased
- trabecular number in the femurs versus vehicle (SKG mice; female mice): increased
- mean BMD of femurs (SKG mice; female mice, ELP-004-treated): 0.1436 g/mL
- connectivity density of pores in the calcaneus (SKG mice; females, P < 0.05): attenuated the increase
- rescue of connectivity density of pores in the tarsus (SKG mice; females, P = 0.056): strong tendency
- bone surface density (BS/TV) (SKG mice; females, P < 0.05): 6.78 ± 2.20 mm^−1
- connectivity density of pores in the tarsus (SKG mice; males, P < 0.05): attenuated the increase
- bone surface density (BS/TV) (SKG mice; males, ELP-004–LNE 180 mg/kg daily oral 8 weeks): 9.60 ± 2.16 mm^−1
- cumulative erosion scores for metatarsals 2, 3, 4 and 5 (SKG mice; maximum score 12): reduced erosions in female (P < 0.05), but not male
- genotoxic or off-target toxicities [1]: without inducing genotoxic or extensive off-target toxicities
